In ChEMBL document CHEMBL1133016, “Opiate aromatic pharmacophore structure-activity relationships in CTAP analogues determined by topographical bias, two-dimensional NMR, and biological activity assays” (J Med Chem, 2000):
Bridge positions count the residues as written; N and C are the ends. Square brackets hold non-standard residues; d marks the D form. Peptide text beside a SMILES is read from it. dTic = O=C(O)[C@H]1Cc2ccccc2CN1; Pen = CC(C)(S)[C@H](N)C(=O)O

Tests used:
[1] = target: Mu-type opioid receptor (Rattus norvegicus, UniProt P33535); test: Binding affinity for rat brain Opioid receptor mu 1
How it was run: (§1)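 Whole-brain membranes from adult Sprague-Dawley rats (250-300 g), homogenized at 0 °C in 50 mM Tris-HCl pH 7.4, centrifuged at 48 000g, and preincubated at 25 °C to strip endogenous ligand. Competition run for 3 h at 25 °C in Tris-HCl with BSA, bestatin, bacitracin, captopril and PMSF. Radioligand was [3H][4′-Cl-Phe4]DPDPE 0.75 nM for δ or [3H]DAMGO 1.0 nM for μ, with ≥10 analogue concentrations. Nonspecific binding defined with 10 µM naltrexone; each analogue tested ≥3 times.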

[2] = target: Delta-type opioid receptor (Rattus norvegicus, UniProt P33533); test: Binding affinity for rat brain Opioid receptor delta 1; how it was run: as §1
[3] = organism: Cavia porcellus; test: Evaluated for antagonist activity as the rightward fold shift of dose response curve of the known agonist PL-017 in Guinea pig ileum (GPI). 1-fold indicates no change in the dose response curve; format: functional
How it was run: (§2)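 Longitudinal muscle-myenteric plexus strips from nonterminal ileum of male Hartley guinea pigs (250-500 g). Held in Krebs-bicarbonate at 37 °C under 95% O₂/5% CO₂, 1 g resting tension after 15 min unloaded equilibration. Stimulated transmurally at 0.1 Hz, 0.4 ms pulses, supramaximal voltage. Agonist twitch effect read after 3 min incubation; antagonist added 2 min before agonist. Mean ± SEM.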

[4] = organism: Cavia porcellus; test: Evaluated for agonist activity as percent inhibition in electrically evoked twitch height in Guinea pig ileum (GPI) at 1 uM concentration of compound; format: functional; how it was run: as §2
[5] = organism: Mus musculus; test: Evaluated for agonist activity as percent inhibition in electrically evoked twitch height in mouse vas deferens (MVD) at 1 uM concentration of compound; format: functional
How it was run: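 Vasa deferentia from male ICR mice (25-40 g), held in magnesium-free Krebs at 37 °C under 95% O₂/5% CO₂. Hung 15 min without tension, then under 0.5 g resting tension. Stimulated transmurally at 0.1 Hz, 2 ms pulses, supramaximal voltage. Twitch inhibition read 3 min after agonist, expressed relative to the pre-dose twitch height. Mean ± SEM.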

[6] = organism: Cavia porcellus; test: Evaluated for antagonist activity as the rightward fold shift of dose response curve of the known agonist PL-017 in Guinea pig ileum (GPI) at 1 uM concentration of compound; format: functional; how it was run: as §2

Sequence of Delta-type opioid receptor (P33533 whole entry): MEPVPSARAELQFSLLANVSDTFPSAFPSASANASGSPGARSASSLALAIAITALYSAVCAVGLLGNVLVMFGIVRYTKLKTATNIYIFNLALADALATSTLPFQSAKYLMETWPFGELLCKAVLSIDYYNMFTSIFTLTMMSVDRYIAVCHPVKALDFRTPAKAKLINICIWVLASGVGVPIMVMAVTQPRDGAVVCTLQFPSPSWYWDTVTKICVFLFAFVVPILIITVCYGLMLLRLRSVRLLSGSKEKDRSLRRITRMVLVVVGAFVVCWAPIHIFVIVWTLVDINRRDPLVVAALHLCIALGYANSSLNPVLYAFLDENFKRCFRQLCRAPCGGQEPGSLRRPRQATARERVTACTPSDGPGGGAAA
Sequence of Mu-type opioid receptor (P33535 whole entry): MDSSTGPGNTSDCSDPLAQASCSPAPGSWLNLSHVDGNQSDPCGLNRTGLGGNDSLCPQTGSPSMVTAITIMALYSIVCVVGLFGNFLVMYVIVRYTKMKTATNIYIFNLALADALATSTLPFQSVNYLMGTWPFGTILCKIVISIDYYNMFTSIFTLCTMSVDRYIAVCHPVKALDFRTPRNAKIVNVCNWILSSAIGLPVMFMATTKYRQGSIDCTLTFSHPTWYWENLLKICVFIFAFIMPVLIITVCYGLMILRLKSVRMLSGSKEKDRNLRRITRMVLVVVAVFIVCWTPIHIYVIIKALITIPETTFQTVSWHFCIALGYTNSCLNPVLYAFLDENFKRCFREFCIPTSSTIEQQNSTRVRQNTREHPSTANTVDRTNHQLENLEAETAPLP

SMILES: C[C@@H](O)[C@H](NC(=O)[C@H]1NC(=O)[C@H]([C@@H](C)O)NC(=O)[C@H](CCCN=C(N)N)NC(=O)[C@@H](Cc2c[nH]c3ccccc23)NC(=O)[C@H](Cc2ccc(O)cc2)NC(=O)[C@@H](NC(=O)[C@H](N)[C@@H](C)c2ccccc2)CSSC1(C)C)C(N)=O [listing 1 of 2 here]
- IC50 [1]: 0.021 µM
- IC50 [2]: 1.32 µM

SMILES: C[C@H](c1ccccc1)[C@@H](N)C(=O)N[C@H]1CSSC(C)(C)[C@@H](C(=O)N[C@H](C(N)=O)[C@@H](C)O)NC(=O)[C@H]([C@@H](C)O)NC(=O)[C@H](CCCN=C(N)N)NC(=O)[C@@H](Cc2c[nH]c3ccccc23)NC(=O)[C@H](Cc2ccc(O)cc2)NC1=O [listing 1 of 2 here]
- IC50 [1]: 0.02 µM
- IC50 [2]: 1.19 µM

SMILES: C[C@H](c1ccccc1)[C@H](N)C(=O)N[C@H]1CSSC(C)(C)[C@@H](C(=O)N[C@H](C(N)=O)[C@@H](C)O)NC(=O)[C@H]([C@@H](C)O)NC(=O)[C@H](CCCN=C(N)N)NC(=O)[C@@H](Cc2c[nH]c3ccccc23)NC(=O)[C@H](Cc2ccc(O)cc2)NC1=O [listing 1 of 2 here]
- PL-017 shift [3]: 1
- inhibition at 1 µM [4]: 13%
- inhibition at 1 µM [5]: 0%

SMILES: C[C@@H](O)[C@H](NC(=O)[C@H]1NC(=O)[C@H]([C@@H](C)O)NC(=O)[C@H](CCCNC(=N)N)NC(=O)[C@@H](Cc2c[nH]c3ccccc23)NC(=O)[C@H](Cc2ccc(O)cc2)NC(=O)[C@@H](NC(=O)[C@H](N)Cc2ccccc2)CSSC1(C)C)C(N)=O
- PL-017 shift [6]: 55
- inhibition at 1 µM [4]: 4%
- inhibition at 1 µM [5]: 17%

SMILES: C[C@@H](O)[C@H](NC(=O)[C@H]1NC(=O)[C@H]([C@@H](C)O)NC(=O)[C@H](CCCN=C(N)N)NC(=O)[C@@H](Cc2c[nH]c3ccccc23)NC(=O)[C@H](Cc2ccc(O)cc2)NC(=O)[C@@H](NC(=O)[C@H](N)Cc2c[nH]c3ccccc23)CSSC1(C)C)C(N)=O [listing 1 of 2 here]
- IC50 [1]: 0.00139 µM
- IC50 [2]: 3.53 µM

SMILES: C[C@H](c1c[nH]c2ccccc12)[C@@H](N)C(=O)N[C@H]1CSSC(C)(C)[C@@H](C(=O)N[C@H](C(N)=O)[C@@H](C)O)NC(=O)[C@H]([C@@H](C)O)NC(=O)[C@H](CCCNC(=N)N)NC(=O)[C@@H](Cc2c[nH]c3ccccc23)NC(=O)[C@H](Cc2ccc(O)cc2)NC1=O
- IC50 [1]: 0.0187 µM
- IC50 [2]: 3.64 µM

SMILES: C[C@@H](O)[C@H](NC(=O)[C@H]1NC(=O)[C@H]([C@@H](C)O)NC(=O)[C@H](CCCN=C(N)N)NC(=O)[C@@H](Cc2c[nH]c3ccccc23)NC(=O)[C@H](Cc2ccc(O)cc2)NC(=O)[C@@H](NC(=O)[C@H]2Cc3c([nH]c4ccccc34)CN2)CSSC1(C)C)C(N)=O [listing 1 of 2 here]
- IC50 [1]: 0.173 µM
- IC50 [2]: 0.211 µM

SMILES: C[C@@H](O)[C@H](NC(=O)[C@H]1NC(=O)[C@H]([C@@H](C)O)NC(=O)[C@H](CCCN=C(N)N)NC(=O)[C@@H](Cc2c[nH]c3ccccc23)NC(=O)[C@H](Cc2ccc(O)cc2)NC(=O)[C@@H](NC(=O)[C@H](N)[C@@H](C)c2c[nH]c3ccccc23)CSSC1(C)C)C(N)=O
- PL-017 shift [6]: 68
- inhibition at 1 µM [4]: 0%
- inhibition at 1 µM [5]: 0%

SMILES: C[C@H](c1c[nH]c2ccccc12)[C@@H](N)C(=O)N[C@H]1CSSC(C)(C)[C@@H](C(=O)N[C@H](C(N)=O)[C@@H](C)O)NC(=O)[C@H]([C@@H](C)O)NC(=O)[C@H](CCCN=C(N)N)NC(=O)[C@@H](Cc2c[nH]c3ccccc23)NC(=O)[C@H](Cc2ccc(O)cc2)NC1=O
- PL-017 shift [6]: 39
- inhibition at 1 µM [4]: 0%
- inhibition at 1 µM [5]: 3.7%

SMILES: C[C@H](c1ccccc1)[C@@H](N)C(=O)N[C@H]1CSSC(C)(C)[C@@H](C(=O)N[C@H](C(N)=O)[C@@H](C)O)NC(=O)[C@H]([C@@H](C)O)NC(=O)[C@H](CCCN=C(N)N)NC(=O)[C@@H](Cc2c[nH]c3ccccc23)NC(=O)[C@H](Cc2ccc(O)cc2)NC1=O [listing 2 of 2 here]
- PL-017 shift [6]: 19
- inhibition at 1 µM [4]: 0%
- inhibition at 1 µM [5]: 34%

SMILES: C[C@@H](O)[C@H](NC(=O)[C@H]1NC(=O)[C@H]([C@@H](C)O)NC(=O)[C@H](CCCNC(=N)N)NC(=O)[C@@H](Cc2c[nH]c3ccccc23)NC(=O)[C@H](Cc2ccc(O)cc2)NC(=O)[C@@H](NC(=O)[C@H](N)[C@@H](C)c2c[nH]c3ccccc23)CSSC1(C)C)C(N)=O
- IC50 [1]: 0.0121 µM
- IC50 [2]: 7.48 µM

SMILES: C[C@@H](O)[C@H](NC(=O)[C@H]1NC(=O)[C@H]([C@@H](C)O)NC(=O)[C@H](CCCN=C(N)N)NC(=O)[C@@H](Cc2c[nH]c3ccccc23)NC(=O)[C@H](Cc2ccc(O)cc2)NC(=O)[C@@H](NC(=O)[C@@H](N)[C@@H](C)c2c[nH]c3ccccc23)CSSC1(C)C)C(N)=O
- PL-017 shift [6]: 2.6
- inhibition at 1 µM [4]: 0%
- inhibition at 1 µM [5]: 0%

SMILES: C[C@@H](O)[C@H](NC(=O)[C@H]1NC(=O)[C@H]([C@@H](C)O)NC(=O)[C@H](CCCN=C(N)N)NC(=O)[C@@H](Cc2c[nH]c3ccccc23)NC(=O)[C@H](Cc2ccc(O)cc2)NC(=O)[C@@H](NC(=O)[C@H](N)Cc2c[nH]c3ccccc23)CSSC1(C)C)C(N)=O [listing 2 of 2 here]
- PL-017 shift [6]: 1
- inhibition at 1 µM [4]: 43%
- inhibition at 1 µM [5]: 13.6%

SMILES: C[C@@H](O)[C@H](NC(=O)[C@H]1NC(=O)[C@H]([C@@H](C)O)NC(=O)[C@H](CCCN=C(N)N)NC(=O)[C@@H](Cc2c[nH]c3ccccc23)NC(=O)[C@H](Cc2ccc(O)cc2)NC(=O)[C@@H](NC(=O)[C@H]2Cc3c([nH]c4ccccc34)CN2)CSSC1(C)C)C(N)=O [listing 2 of 2 here]
- PL-017 shift [6]: 1.2
- inhibition at 1 µM [4]: 18%

SMILES: C[C@@H](O)[C@H](NC(=O)[C@H]1NC(=O)[C@H]([C@@H](C)O)NC(=O)[C@H](CCCN=C(N)N)NC(=O)[C@@H](Cc2c[nH]c3ccccc23)NC(=O)[C@H](Cc2ccc(O)cc2)NC(=O)[C@@H](NC(=O)[C@H]2Cc3ccccc3CN2)CSSC1(C)C)C(N)=O (H-[dTic]CY[dW]RT[Pen]T-NH2; disulfide 2-7)
- PL-017 shift [6]: 60
- inhibition at 1 µM [4]: 1%
- inhibition at 1 µM [5]: 10%

SMILES: C[C@H](c1c[nH]c2ccccc12)[C@H](N)C(=O)N[C@H]1CSSC(C)(C)[C@@H](C(=O)N[C@H](C(N)=O)[C@@H](C)O)NC(=O)[C@H]([C@@H](C)O)NC(=O)[C@H](CCCNC(=N)N)NC(=O)[C@@H](Cc2c[nH]c3ccccc23)NC(=O)[C@H](Cc2ccc(O)cc2)NC1=O
- IC50 [1]: 3.4 µM
- IC50 [2]: 7.46 µM

SMILES: C[C@@H](O)[C@H](NC(=O)[C@H]1NC(=O)[C@H]([C@@H](C)O)NC(=O)[C@H](CCCN=C(N)N)NC(=O)[C@@H](Cc2c[nH]c3ccccc23)NC(=O)[C@H](Cc2ccc(O)cc2)NC(=O)[C@@H](NC(=O)[C@H](N)[C@@H](C)c2ccccc2)CSSC1(C)C)C(N)=O [listing 2 of 2 here]
- PL-017 shift [6]: 15
- inhibition at 1 µM [4]: 0%
- inhibition at 1 µM [5]: 8%

SMILES: C[C@@H](O)[C@H](NC(=O)[C@H]1NC(=O)[C@H]([C@@H](C)O)NC(=O)[C@H](CCCN=C(N)N)NC(=O)[C@@H](Cc2c[nH]c3ccccc23)NC(=O)[C@H](Cc2ccc(O)cc2)NC(=O)[C@@H](NC(=O)[C@@H](N)[C@@H](C)c2ccccc2)CSSC1(C)C)C(N)=O
- PL-017 shift [6]: 1
- inhibition at 1 µM [4]: 0%
- inhibition at 1 µM [5]: 35%

SMILES: C[C@H](c1c[nH]c2ccccc12)[C@H](N)C(=O)N[C@H]1CSSC(C)(C)[C@@H](C(=O)N[C@H](C(N)=O)[C@@H](C)O)NC(=O)[C@H]([C@@H](C)O)NC(=O)[C@H](CCCN=C(N)N)NC(=O)[C@@H](Cc2c[nH]c3ccccc23)NC(=O)[C@H](Cc2ccc(O)cc2)NC1=O
- PL-017 shift [6]: 1
- inhibition at 1 µM [4]: 0%
- inhibition at 1 µM [5]: 0%

SMILES: C[C@@H](O)[C@H](NC(=O)[C@H]1NC(=O)[C@H]([C@@H](C)O)NC(=O)[C@H](CCCNC(=N)N)NC(=O)[C@@H](Cc2c[nH]c3ccccc23)NC(=O)[C@H](Cc2ccc(O)cc2)NC(=O)[C@@H](NC(=O)[C@@H](N)[C@@H](C)c2ccccc2)CSSC1(C)C)C(N)=O
- IC50 [1]: 1.5 µM
- IC50 [2]: > 15 µM

SMILES: C[C@@H](O)[C@H](NC(=O)[C@H]1NC(=O)[C@H]([C@@H](C)O)NC(=O)[C@H](CCCNC(=N)N)NC(=O)[C@@H](Cc2c[nH]c3ccccc23)NC(=O)[C@H](Cc2ccc(O)cc2)NC(=O)[C@@H](NC(=O)[C@@H](N)[C@@H](C)c2c[nH]c3ccccc23)CSSC1(C)C)C(N)=O
- IC50 [1]: 1.36 µM
- IC50 [2]: 9.18 µM

SMILES: C[C@H](c1ccccc1)[C@H](N)C(=O)N[C@H]1CSSC(C)(C)[C@@H](C(=O)N[C@H](C(N)=O)[C@@H](C)O)NC(=O)[C@H]([C@@H](C)O)NC(=O)[C@H](CCCN=C(N)N)NC(=O)[C@@H](Cc2c[nH]c3ccccc23)NC(=O)[C@H](Cc2ccc(O)cc2)NC1=O [listing 2 of 2 here]
- IC50 [1]: 5.42 µM
- IC50 [2]: 13.2 µM
